Source: PubChem BioAssay
MsrA inhibitor = inhibitors of bovine MsrA; 0.75% of 360,000 active; AID 651718; purified bovine MsrA, absorbance read-out; inhibition, % at 15.5 µM; in the data active means inhibition above about 4.5%
MC4R antag cAMP = antagonists of human melanocortin 4 receptor (MC4R) | P32245 | MC4R-expressing cells, MTII-stimulated cAMP, LANCE TR-FRET | inhibition, % at 6.5 µM | 0.48% of 360,000 active | AID 540295;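 active means inhibition above its plate's cutoff, the mean of tested wells on that plate plus 3 SD, cut at about 29% in these data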
Target sequence (P32245 whole entry, looked up): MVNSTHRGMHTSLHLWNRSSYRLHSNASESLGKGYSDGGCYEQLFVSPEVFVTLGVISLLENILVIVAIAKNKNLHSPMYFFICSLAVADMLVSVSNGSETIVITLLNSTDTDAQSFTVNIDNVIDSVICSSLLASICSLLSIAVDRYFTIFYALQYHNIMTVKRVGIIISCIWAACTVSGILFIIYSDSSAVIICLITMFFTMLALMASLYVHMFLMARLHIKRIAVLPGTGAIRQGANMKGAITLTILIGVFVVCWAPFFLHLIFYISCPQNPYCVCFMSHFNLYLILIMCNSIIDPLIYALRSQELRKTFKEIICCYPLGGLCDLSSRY
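System: U2OS cells stably expressing human melanocortin 4 receptor (MC4R). Reagent: Melanotan II challenge after compound preincubation. Doses: 6.5 µM. Times: 30-min compound, 1-h challenge, 1-h detection, room temperature. Measured by: TR-FRET with Eu-cAMP and labeled anti-cAMP, 671 nm. Replicates: singlicate.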
MC4R ag barr = human MC4R agonism via beta-arrestin. activation, % at 8.9 µM. P32245. 0.98% of 360,000 active. U2OS MC4R beta-arrestin complementation, luminescence; percent of melanotan II response, DMSO zero;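 active means activation above a per-plate cutoff, the mean activation of sample wells on that plate plus 3 SD, cut at about 8% in these data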
bovine MsrA act = bovine methionine sulfoxide reductase A activation; activation, % at 10.6 µM; 0.3% of 360,000 active; purified bovine MsrA, absorbance read-out; in the data active means activation above about 7.5%
U2OS cAMP counter = counter-screen for MC4R antagonists: nonselective cAMP signaling inhibitors; shares compounds with MC4R antag cAMP; parental U2OS, forskolin cAMP, LANCE TR-FRET; inhibition, % at 6.5 µM; 26% of 1,600 active; AID 602193;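 active means mean inhibition over triplicates above the low-control well mean plus 3 SD, set per campaign, cut at about 13% in these data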;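 further: signal is single emission at 671 nm which falls as cellular cAMP rises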
MC4R antag conf = human MC4R cAMP antagonism confirmation; shares compounds with MC4R antag cAMP; MC4R-expressing cells, MTII-stimulated cAMP, TR-FRET; inhibition, % at 6.5 µM; 27% of 1,600 active; in the data active means inhibition above about 29%
Of the large screens only hits and unclear results are named; the others gave an inactive call (follow-up assays come after a bar, where shown). In the library only some 2.3% were active in any assay of this set; here they are far more common.

COc1ccc(NC(=O)c2cc(-c3cc(F)ccc3OC)n[nH]2)c(OC)c1	none
CCCC(=O)NC(NC(=S)Nc1ccc(N=Nc2ccccc2)cc1)C(Cl)(Cl)Cl (stereo not drawn)	MC4R antag cAMP 29 | U2OS cAMP counter inactive | MC4R antag conf inactive
COc1ccc(CC(=O)Oc2ccc(C(C)(C)C)cc2)cc1S(=O)(=O)N1CCOCC1	MC4R antag cAMP 31.9 | U2OS cAMP counter inactive | MC4R antag conf inactive
Cc1cc(=O)[nH]c(SCc2cccc3cccnc23)n1	none
O=C(Nc1ccc(N2CCCCC2)cc1)c1cccnc1Cl	none
CCN(C(=O)COC(=O)CSc1ccc(C(N)=O)cc1[N+](=O)[O-])C1CCCCC1	MC4R antag cAMP 33.2 | U2OS cAMP counter inactive | MC4R antag conf 30.0
O=C(Nc1ccc(Br)cc1)C1CCN(C(=O)c2ccc(F)cc2)CC1	none
CCOC(=O)CSc1nnc(-c2ccc(S(=O)(=O)NCc3cccs3)cc2)o1	MC4R antag cAMP 38.5 | U2OS cAMP counter 15.4 | MC4R antag conf 41.5
CC(=O)Nc1cccc(Oc2cc(C#N)c(C#N)cc2N2CCCCCC2)c1	MC4R antag cAMP 33.1 | U2OS cAMP counter inactive | MC4R antag conf inactive
CC(=O)c1sc(C(C)(C)C)cc1NC(=O)c1ccccc1C(=O)O	MC4R antag cAMP 36.2 | U2OS cAMP counter 31.9 | MC4R antag conf 55.9
CCN(c1ccc(OCC(=O)OCC(=O)c2c(N)n(C)c(=O)n(C)c2=O)cc1)S(=O)(=O)c1ccccc1	MC4R antag cAMP 41.9 | U2OS cAMP counter inactive | MC4R antag conf inactive
CCc1cc2c(nc1CC)CCCN2S(=O)(=O)c1ccc(OC)cc1	none (no result: MC4R antag cAMP, MC4R ag barr, bovine MsrA act)
COc1ccc(C(NC(=O)c2c(F)c(F)c(F)c(F)c2F)c2ccccc2)cc1 (stereo not drawn)	MC4R antag cAMP 72.2 | U2OS cAMP counter 56.9 | MC4R antag conf 87.9
O=C(Nc1ccccn1)c1ccc(C(=O)Nc2ccccn2)cc1	none (no result: MsrA inhibitor)
COc1ccc(CCNC(=O)COc2ccc([N+](=O)[O-])cc2)cc1	none
COc1ccc(N2CCN(c3n[nH]c(N)n3)CC2)cc1	MC4R antag cAMP 35.2 | U2OS cAMP counter inactive | MC4R antag conf inactive
O=C(O)c1cnn(-c2nc(-c3ccc(F)cc3)cs2)c1C(F)(F)F	MC4R antag cAMP 32 | U2OS cAMP counter inactive | MC4R antag conf inactive
C[C@@H]1CN(Cc2nc(Cc3ccccc3F)no2)C[C@H](C)O1	MC4R antag cAMP 32.7 | U2OS cAMP counter inactive | MC4R antag conf inactive
Cc1ccc(C)n1-c1ccc(C(=O)N2CCOCC2)cc1	none
CC(=O)c1ccc(Sc2ccccc2)cc1	none
Cc1cccc2cc(C#N)c(SCC(=O)NCc3cccs3)nc12	MC4R antag cAMP 38.8 | U2OS cAMP counter 41.2 | MC4R antag conf 80.4
O=C(COC(=O)c1ccc(O)cc1O)c1ccc2c(c1)OCO2	none
CC(C)NCCOCCSc1ccc(Cl)cc1	none
O=C(Cc1cccc2ccccc12)N1CCN(c2ncccn2)CC1	MC4R antag cAMP 30 | U2OS cAMP counter inactive | MC4R antag conf inactive
Cc1c(C(=O)NCc2ccc(F)cc2)oc2ccc(S(=O)(=O)N3CCOCC3)cc12	MC4R antag cAMP 32 | U2OS cAMP counter inactive | MC4R antag conf inactive
COCCN(C(=O)c1ccc(-c2ccc(Cl)cc2)o1)c1c(N)n(CC(C)C)c(=O)[nH]c1=O	none
Cc1ccc(-n2nc3c(=O)n(CC(=O)NCc4ccccc4Cl)nc(C)c3c2C)cc1	none
CCOC(=O)Cc1csc(NC(=O)CSc2nnc(-c3ccc(NS(=O)(=O)CC)cc3)o2)n1	MC4R antag cAMP 29.5 | U2OS cAMP counter inactive | MC4R antag conf inactive
COc1cc([N+](=O)[O-])cc(/C=N/NC(=O)Cn2nccc2C)c1O	MC4R antag cAMP 28.8 | U2OS cAMP counter inactive | MC4R antag conf inactive
O=C1/C(=C/c2ccc([N+](=O)[O-])cc2)C=C(c2ccccc2)N1c1ccc(O)cc1	MC4R antag cAMP 32.4 | U2OS cAMP counter inactive | MC4R antag conf inactive
O=C(NCc1ccco1)Nc1ccccc1Cl	none
CNC(=S)Nc1cccc(C(=O)OC)c1	none
COc1cc(/C=N/NC(=O)c2cnccn2)cc(OC)c1OC	none
COc1cccc(OCC(O)CN2CCN(c3ccc(Cl)cc3)CC2)c1 (stereo not drawn)	none
Cc1nn(-c2ccccc2)nc1C(=O)OCC(=O)N1CCC(C)CC1	none
O=C(O)c1ccc(NC(=O)c2ccc(COc3ccccc3)o2)cc1	MC4R antag cAMP 28.7 | U2OS cAMP counter inactive | MC4R antag conf inactive
C[C@@H]1CN([C@@H](C)CO)C(=O)CCCn2nncc2CO[C@H]1CN(C)Cc1cccnc1	MC4R antag cAMP 28.5 | U2OS cAMP counter inactive | MC4R antag conf inactive
O=C(NC1CCCCC1)c1[nH]c(C(F)(F)F)nc1-c1ccccc1	none (no result: MC4R antag cAMP, MC4R ag barr)
CC(C)(C)c1ccc(C(=O)OC/C(O)=C(\C#N)c2nc3ccccc3s2)cc1	MC4R antag cAMP 29.1 | U2OS cAMP counter inactive | MC4R antag conf inactive
CCc1nc2cccnc2n1-c1ccc(CC(=O)O)cc1	none
CCN(CC)CCCNc1nc(C)cc(COC)c1C#N	none
Cc1ccc(CN(C)C(=O)COC(=O)CSc2ccc(C(N)=O)cc2[N+](=O)[O-])cc1	MC4R antag cAMP 38.3 | U2OS cAMP counter 14.3 | MC4R antag conf 35.0
CN(c1ccccc1)S(=O)(=O)c1ccc(NC(=O)c2nc(S(C)(=O)=O)ncc2Cl)cc1	MC4R antag cAMP 57.4 | U2OS cAMP counter 26.3 | MC4R antag conf 36.0
Clc1cccc(Oc2ncccn2)c1	MC4R antag cAMP 31 | U2OS cAMP counter inactive | MC4R antag conf inactive
O=C(O)c1cnn(-c2nc(-c3ccc(Br)cc3)cs2)c1C(F)(F)F	MC4R antag cAMP 32 | U2OS cAMP counter inactive | MC4R antag conf inactive
CC(C)CN(C(=O)COC(=O)c1nc(Cl)ccc1Cl)C1CCS(=O)(=O)C1 (stereo not drawn)	MC4R antag cAMP 35.6 | U2OS cAMP counter inactive | MC4R antag conf inactive
Cc1nc2c(sc3nc(N4CCOCC4)c4c(c32)CC(C)(C)OC4)c(-c2ccccc2)c1C(=O)O	MC4R antag cAMP 40 | U2OS cAMP counter inactive | MC4R antag conf inactive
CCN(CC)S(=O)(=O)c1ccc(N2CC(C(=O)NCCC3=CCCCC3)CC2=O)cc1 (stereo not drawn)	none
CCC1(c2ccccc2)NC(=O)N(CC#N)C1=O (stereo not drawn)	MC4R antag cAMP 28.8 | U2OS cAMP counter inactive | MC4R antag conf inactive
C=CCc1cccc2cc(C(=O)NC)c(=O)oc12	none
CCOC(=O)c1c(S(=O)(=O)NCC(=O)N2CCN(c3cccc(OC)c3)CC2)c(C)n(C)c1C	none
